For orientation: inhibition means the share of the control response that was lost under treatment. As usually defined, the Inhibition is the share of the control response that was lost under treatment. High values mean strong suppression, low ones little suppression.

Consider 25 compounds from ChEMBL document CHEMBL1146361, “Studies on acyclic pyrimidines as inhibitors of mycobacteria” (Bioorg Med Chem, 2007).

Experiment [1] relates to Mycobacterium tuberculosis. The experiment in a line: Antimycobacterial activity against Mycobacterium bovis BCG at 1 ug/mL after 24 to 48 hrs by MABA. To be noted: variant bovis BCG. Type of experiment: functional. In short, it runs like this: (§1)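 Compounds in DMSO (100× highest final concentration), diluted in 7H9GC; tested at 100, 50, 10 and 1 µg/mL in triplicate, three experiments. Frozen inoculum diluted in 7H9GC. Read visually and spectrophotometrically. […], mean given. Visual MIC = lowest concentration preventing blue-to-pink change.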

In experiment [2] the test system is Mycobacterium tuberculosis. The experiment in a line: Antimycobacterial activity against Mycobacterium bovis BCG at 50 ug/mL after 24 to 48 hrs by MABA. To be noted: variant bovis BCG. Type of experiment: functional. In short, it runs like this: as §1
(In general: Resazurin is reduced to fluorescent resorufin, in cell work by metabolically active cells.)

Experiment [3] deals with Mycobacterium tuberculosis. As to the kind of experiment: Antimycobacterial activity against Mycobacterium bovis BCG at 100 ug/mL after 24 to 48 hrs by MABA. Type of experiment: functional. To be noted: variant bovis BCG. The essentials:
as §1

Experiment [4] deals with Mycobacterium tuberculosis. The experiment in a line: Antimycobacterial activity against Mycobacterium bovis BCG by MABA. The format is functional, variant bovis BCG. The essentials:
as §1

Experiment [5] concerns Mycobacterium tuberculosis. The experiment in a line: Antimycobacterial activity against Mycobacterium bovis BCG at 10 ug/mL after 24 to 48 hrs by MABA. Type of experiment: functional. To be noted: variant bovis BCG. The essentials: as §1

Turning to `CO[C@H]1/C=C/O[C@@]2(C)Oc3c(C)c(O)c4c(O)c(c(/C=N/N5CCN(C)CC5)c(O)c4c3C2=O)NC(=O)/C(C)=C\C=C\[C@H](C)[C@H](O)[C@@H](C)[C@@H](O)[C@@H](C)[C@H](OC(C)=O)[C@@H]1C` [RIFAMPIN], the inhibition at 1 µg/mL in experiment [1] came out at 100%.

Take `Nc1cn(COCCO)c(=O)[nH]c1=O`: the inhibition at 50 µg/mL in experiment [2] was 50%. 100 µg/mL produced 50% inhibition in experiment [3].

Take `O=c1[nH]c(=O)n(COCCO)cc1Cl`: in experiment [4], the Inhibition came out at 0%.

In experiment [4], `CCCCCCCCCCC#Cc1cn(COCCO)c(=O)n(C#CCCCCCCCCCC)c1=O` showed an Inhibition of 0%.

The compound `Cc1cn(COCCO)c(=O)[nH]c1=O` gave an Inhibition in experiment [4] of 0%.

As to `C=C(N=[N+]=[N-])c1cn(COC(CO)CO)c(=O)[nH]c1=O`, the Inhibition in experiment [4] worked out at 0%.

`O=c1[nH]c(=O)n(COCCO)cc1F` had an Inhibition in experiment [4] of 0%.

In turn, `O=c1[nH]c(=O)n(COC(CO)CO)cc1I` [IODACYCLUR] returned an Inhibition in experiment [4] of 0%.

`[N-]=[N+]=NC(CCl)c1cn(COCCO)c(=O)[nH]c1=O` (stereo unspecified) came in with an inhibition at 10 µg/mL in experiment [5] of 50%. Besides, 50 µg/mL produced 100% inhibition in experiment [2]. In experiment [3], this compound showed an inhibition at 100 µg/mL of 100%.

`C=C(N=[N+]=[N-])c1cn(COCCO)c(=O)[nH]c1=O` returned an inhibition at 10 µg/mL in experiment [5] of 50%. In addition, the inhibition at 50 µg/mL in experiment [2] was determined as 50%. The same compound displayed an inhibition at 100 µg/mL in experiment [3] of 50%.

Take `CCc1cn(COCCO)c(=O)[nH]c1=O`: the Inhibition in experiment [4] turned out to be 0%.

For the compound `[N-]=[N+]=NC(CI)c1cn(COCCO)c(=O)[nH]c1=O` (stereo unspecified), the inhibition at 50 µg/mL in experiment [2] was determined as 50%. For the same compound, the inhibition at 100 µg/mL in experiment [3] worked out at 50%.

`O=c1[nH]c(=O)n(COCCO)cc1I`: the Inhibition in experiment [4] was 0%.

As for `[N-]=[N+]=NC(CCl)c1cn(COC(CO)CO)c(=O)[nH]c1=O` (stereo unspecified), the Inhibition in experiment [4] is 0%.

As to `CCCCCCCCCCC#Cc1cn(COC(CO)CO)c(=O)[nH]c1=O`, the inhibition at 10 µg/mL in experiment [5] is 80%. Also, the inhibition at 1 µg/mL in experiment [1] stood at 50%. In experiment [2], the inhibition at 50 µg/mL was determined as 100%. For the same compound, in experiment [3], the inhibition at 100 µg/mL came out at 100%.

`O=c1[nH]c(=O)n(COCCO)cc1Br` returned an Inhibition in experiment [4] of 0%.

For `O=c1[nH]c(=O)n(COCCO)cc1[N+](=O)[O-]`, the Inhibition in experiment [4] turned out to be 0%.

As to `C=Cc1cn(COC(CO)CO)c(=O)[nH]c1=O`, in experiment [4], the Inhibition worked out at 0%.

Turning to `O=c1ccn(COCCO)c(=O)[nH]1`, the Inhibition in experiment [4] amounted to 0%.

Take `CCCCCC#Cc1cn(COCCO)c(=O)[nH]c1=O`: the Inhibition in experiment [4] is reported as 0%.

Compound `[N-]=[N+]=NC(CBr)c1cn(COC(CO)CO)c(=O)[nH]c1=O` (stereo unspecified) returned an Inhibition in experiment [4] of 0%.

Consider `CCCCCCCCC#Cc1cn(COC(CO)CO)c(=O)[nH]c1=O`, for which, in experiment [5], the inhibition at 10 µg/mL stood at 60%. Further, at 50 µg/mL the inhibition in experiment [2] was 100%. For the same compound, at 100 µg/mL the inhibition in experiment [3] was 100%.

In turn, `[N-]=[N+]=NC(CBr)c1cn(COCCO)c(=O)[nH]c1=O` (stereo unspecified) showed an inhibition at 50 µg/mL in experiment [2] of 100%.

For `[N-]=[N+]=NC(CI)c1cn(COC(CO)CO)c(=O)[nH]c1=O` (stereo unspecified), the Inhibition in experiment [4] was 0%.

As for `C=Cc1cn(COCCO)c(=O)[nH]c1=O`, in experiment [4], the Inhibition was 0%.
